2 molecules from ChEMBL document CHEMBL1142588, “Communesins G and H, new alkaloids from the psychrotolerant fungus Penicillium rivulum” (J Nat Prod, 2005) can be followed below.

A short description of series [1]: Cytotoxicity against african green monkey BS-C-1 cells. Format: cell-based. Conditions: chlorocebus aethiops, bsc-1. In short, it runs like this:
(§1)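 BSC-1 African green monkey kidney cells infected with Herpes simplex type 1 virus (ATCC VR 733); scored for inhibition of virus and for alteration of the host cells.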

The next series has as its system Escherichia coli. Kind of series: Antibacterial activity against Escherichia coli assessed as inhibition zone at 1 mg/mL by paper disk assay. Format: functional, organism-based. The method, boiled down:
(§2)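 Paper disk diffusion; 30 μL of a 1 mg/mL compound solution applied per disk; read-out as zone of inhibition. Panel run in parallel: bacteria E. coli, B. subtilis, P. aeruginosa; fungi C. albicans, T. mentagrophytes, A. resinae.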

A further series deals with Bacillus subtilis. As to the kind of experiment: Antibacterial activity against Bacillus subtilis assessed as inhibition zone at 1 mg/mL by paper disk assay. Format: functional, organism-based. In short, it runs like this: as §2
A further series deals with Pseudomonas aeruginosa. Kind of series: Antibacterial activity against Pseudomonas aeruginosa assessed as inhibition zone at 1 mg/mL by paper disk assay. Format: functional, organism-based. In short, it runs like this: as §2
The test system of a further series is Candida albicans. As to the kind of experiment: Antifungal activity against Candida albicans assessed as inhibition zone at 1 mg/mL by paper disk assay. Format: functional, organism-based. In short, it runs like this:
as §2

Series [2] has as its system Trichophyton mentagrophytes. Kind of series: Antifungal activity against Trichophyton mentagrophytes assessed as inhibition zone at 1 mg/mL by paper disk assay. Format: functional, organism-based. In short, it runs like this:
as §2

Another series deals with Amorphotheca resinae. As to the kind of experiment: Antifungal activity against Amorphotheca resinae assessed as inhibition zone at 1 mg/mL by paper disk assay. Format: functional, organism-based. The method, boiled down:
as §2

The next series has as its system Human alphaherpesvirus 1. As to the kind of experiment: Antiviral activity against herpes simplex virus type 1 ATCC VR 733 infected in african green monkey BS-C-1 cells. Format: functional, organism-based. In short, it runs like this:
as §1

The test system of the next series is Poliovirus 1. Kind of series: Antiviral activity against Poliovirus type 1 infected in african green monkey BS-C-1 cells. Format: functional, organism-based. The method, boiled down:
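Poliovirus type 1 (Pfizer vaccine strain) infecting African green monkey kidney BSC-1 cells; scored for inhibition of the virus and for alteration of the host cells.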

A further series concerns P388. Kind of series: Cytotoxicity against mouse P388 cells. Format: functional. As to conditions: read-out: ID50 (the source's name).

The source made the active and inactive calls. The rule behind the calls is not given here.

For `CCC(=O)N1CC[C@]23c4ccccc4N[C@H]4N(C)c5cccc6c5[C@]42CCN([C@H]6[C@@H]2OC2(C)C)[C@H]13` [COMMUNESIN G], the Activity entry in series [1] was “Non-toxic”. The outcome (with Escherichia coli; in the series with Bacillus subtilis; with Pseudomonas aeruginosa; in the series on Candida albicans; in [2]; with Amorphotheca resinae) was inactive. The result in the series with Human alphaherpesvirus 1 and in the series on Poliovirus 1 was inactive. In the series with P388, the IC50 was above 12.5 µg/mL.

With `CCCC(=O)N1CC[C@]23c4ccccc4N[C@H]4N(C)c5cccc6c5[C@]42CCN([C@H]6[C@@H]2OC2(C)C)[C@H]13` [COMMUNESIN H], in series [1], the Activity result is given as “Non-toxic”. Moreover, the outcome (with Escherichia coli; with Bacillus subtilis; in the series with Pseudomonas aeruginosa; in the series on Candida albicans; in series [2]; in the series with Amorphotheca resinae) was inactive. In addition, the outcome in the series with Human alphaherpesvirus 1 and in the series with Poliovirus 1 was inactive. The IC50 with P388 was above 12.5 µg/mL.
